{"source": "ChEMBL document CHEMBL3046880", "about": "“Syntheses and herbicidal activities of novel triazolinone derivatives” (J Agric Food Chem, 2008)", "key": {"Brassica juncea [1]": {"system": "Brassica juncea", "test": "Herbicidal activity against Brassica juncea assessed as growth inhibition at 150 g of active ingredient/ha administered using post-emergence treatment measured 15 days post treatment protocol under greenhouse conditions", "type": "functional", "how_it_was_run": "(§1)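 Test agents were formulated as 100 g/L emulsified concentrates (DMF solvent, TW-80 emulsifier), diluted with water and sprayed postemergence on pot-grown weeds. Seeds were sown 1-3 cm deep in clay soil (pH 6.5, 1.6% organic matter, 37.3% clay, CEC […]) and grown at 15–30 °C in a greenhouse. Dicots were treated at the two-leaf stage. Untreated and DMF-treated plants served as controls. Activity was scored visually 15 days after treatment.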"}, "Echinochloa crus-galli [2]": {"system": "Echinochloa crus-galli", "test": "Herbicidal activity against Echinochloa crus-galli (barnyard grass) assessed as growth inhibition at 150 g of active ingredient/ha administered using post-emergence treatment measured 15 days post treatment protocol under greenhouse conditions", "type": "functional", "how_it_was_run": "as §1"}, "Gossypium hirsutum [3]": {"system": "Gossypium hirsutum", "test": "Phytotoxicity against Gossypium hirsutum (cotton) plant assessed as growth inhibition at 450 g of active ingredient/ha administered using post-emergence treatment measured 30 days post treatment protocol under greenhouse conditions", "type": "organism-based", "conditions": "in vivo, other, 720 h", "how_it_was_run": "(§2)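 Compounds were formulated as 100 g/L emulsified concentrates in DMF with TW-80 as emulsifier, then diluted with water to the required concentration. They were applied postemergence to pot-grown plants in a greenhouse. The soil was clay, pH 6.5, with 1.6% organic matter, 37.3% clay particles and CEC 12.1 mol/kg. Sulfentrazone served as the reference control.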"}, "Gossypium hirsutum [4]": {"system": "Gossypium hirsutum", "test": "Phytotoxicity against Gossypium hirsutum (cotton) plant assessed as growth inhibition at 300 g of active ingredient/ha administered using post-emergence treatment measured 30 days post treatment protocol under greenhouse conditions", "type": "organism-based", "conditions": "in vivo, other, 720 h", "how_it_was_run": "as §2"}, "Gossypium hirsutum [5]": {"system": "Gossypium hirsutum", "test": "Phytotoxicity against Gossypium hirsutum (cotton) plant assessed as growth inhibition at 150 g of active ingredient/ha administered using post-emergence treatment measured 30 days post treatment protocol under greenhouse conditions", "type": "organism-based", "conditions": "in vivo, other, 720 h", "how_it_was_run": "as §2"}, "[6]": {"test": "Phytotoxicity against Gossypium hirsutum (cotton) plant assessed as growth inhibition at 75 g of active ingredient/ha administered using post-emergence treatment measured 30 days post treatment protocol under greenhouse conditions", "type": "organism-based", "conditions": "in vivo, read-out: GI", "how_it_was_run": "as §2"}, "[7]": {"test": "Phytotoxicity against Oryza sativa (rice) plant assessed as growth inhibition at 300 g of active ingredient/ha administered using post-emergence treatment measured 30 days post treatment protocol under greenhouse conditions", "type": "organism-based", "conditions": "in vivo, read-out: GI", "how_it_was_run": "as §2"}, "Brassica napus": {"system": "Brassica napus", "test": "Phytotoxicity against Brassica napus (oilseed rape) assessed as growth inhibition at 150 g of active ingredient/ha administered using post-emergence treatment measured 30 days post treatment protocol under greenhouse conditions", "type": "organism-based", "conditions": "in vivo, other, 720 h", "how_it_was_run": "as §2"}, "[8]": {"test": "Phytotoxicity against Brassica napus (oilseed rape) assessed as growth inhibition at 75 g of active ingredient/ha administered using post-emergence treatment measured 30 days post treatment protocol under greenhouse conditions", "type": "organism-based", "conditions": "in vivo, read-out: GI", "how_it_was_run": "as §2"}, "Zea mays": {"system": "Zea mays", "test": "Phytotoxicity against Zea mays (maize) plant assessed as growth inhibition at 300 g of active ingredient/ha administered using post-emergence treatment measured 30 days post treatment protocol under greenhouse conditions", "type": "organism-based", "conditions": "in vivo, other, 720 h", "how_it_was_run": "as §2"}, "Brassica juncea [9]": {"system": "Brassica juncea", "test": "Herbicidal activity against Brassica juncea assessed as growth inhibition at 37.5 g of active ingredient/ha administered using post-emergence treatment measured 15 days post treatment protocol under greenhouse conditions", "type": "functional", "how_it_was_run": "as §1"}, "Senna tora": {"system": "Senna tora", "test": "Herbicidal activity against Senna tora assessed as growth inhibition at 150 g of active ingredient/ha administered using post-emergence treatment measured 15 days post treatment protocol under greenhouse conditions", "type": "functional", "how_it_was_run": "as §1"}, "Chenopodium album": {"system": "Chenopodium album", "test": "Herbicidal activity against Chenopodium album assessed as growth inhibition at 37.5 g of active ingredient/ha administered using post-emergence treatment measured 15 days post treatment protocol under greenhouse conditions", "type": "functional", "how_it_was_run": "as §1"}, "Echinochloa crus-galli [10]": {"system": "Echinochloa crus-galli", "test": "Herbicidal activity against Echinochloa crus-galli (barnyard grass) assessed as growth inhibition at 75 g of active ingredient/ha administered using post-emergence treatment measured 15 days post treatment protocol under greenhouse conditions", "type": "functional", "how_it_was_run": "as §1"}, "Echinochloa crus-galli [11]": {"system": "Echinochloa crus-galli", "test": "Herbicidal activity against Echinochloa crus-galli (barnyard grass) assessed as growth inhibition at 37.5 g of active ingredient/ha administered using post-emergence treatment measured 15 days post treatment protocol under greenhouse conditions", "type": "functional", "how_it_was_run": "as §1"}, "Portulaca oleracea": {"system": "Portulaca oleracea", "test": "Herbicidal activity against Portulaca oleracea assessed as growth inhibition at 37.5 g of active ingredient/ha administered using post-emergence treatment measured 15 days post treatment protocol under greenhouse conditions", "type": "functional", "how_it_was_run": "as §1"}, "Cerastium arvense": {"system": "Cerastium arvense", "test": "Herbicidal activity against Cerastium arvense assessed as growth inhibition at 37.5 g of active ingredient/ha administered using post-emergence treatment measured 15 days post treatment protocol under greenhouse conditions", "type": "functional", "how_it_was_run": "as §1"}, "Eclipta prostrata": {"system": "Eclipta prostrata", "test": "Herbicidal activity against Eclipta prostrata assessed as growth inhibition at 75 g of active ingredient/ha administered using post-emergence treatment measured 15 days post treatment protocol under greenhouse conditions", "type": "functional", "how_it_was_run": "as §1"}, "Brassica juncea [12]": {"system": "Brassica juncea", "test": "Herbicidal activity against Brassica juncea assessed as growth inhibition at 75 g of active ingredient/ha administered using post-emergence treatment measured 15 days post treatment protocol under greenhouse conditions", "type": "functional", "how_it_was_run": "as §1"}, "Triticum aestivum [13]": {"system": "Triticum aestivum", "test": "Phytotoxicity against Triticum aestivum (wheat) plant assessed as growth inhibition at 450 g of active ingredient/ha administered using post-emergence treatment measured 30 days post treatment protocol under greenhouse conditions", "type": "organism-based", "conditions": "in vivo, other, 720 h", "how_it_was_run": "as §2"}, "Triticum aestivum [14]": {"system": "Triticum aestivum", "test": "Phytotoxicity against Triticum aestivum (wheat) plant assessed as growth inhibition at 150 g of active ingredient/ha administered using post-emergence treatment measured 30 days post treatment protocol under greenhouse conditions", "type": "organism-based", "conditions": "in vivo, other, 720 h", "how_it_was_run": "as §2"}, "[15]": {"test": "Phytotoxicity against Triticum aestivum (wheat) plant assessed as growth inhibition at 75 g of active ingredient/ha administered using post-emergence treatment measured 30 days post treatment protocol under greenhouse conditions", "type": "organism-based", "conditions": "in vivo, read-out: GI", "how_it_was_run": "as §2"}}, "data": [{"smiles": "CCS(=O)(=O)Nc1cc(-n2nc(C)n(Cc3ccccc3/C(=N\\OC)C(=O)OC)c2=O)c(F)cc1Cl", "values": [{"measurement": "growth inhibition (GI)", "setting": "Brassica juncea [1]", "result": ">80", "unit": "%"}, {"measurement": "growth inhibition (GI)", "setting": "Echinochloa crus-galli [2]", "result": 50, "unit": "%"}, {"measurement": "Activity", "setting": "Gossypium hirsutum [3]", "result": "Toxic"}, {"measurement": "Activity", "setting": "Gossypium hirsutum [4]", "result": "Toxic"}, {"measurement": "Activity", "setting": "Gossypium hirsutum [5]", "result": "Toxic"}, {"measurement": "inhibition at 720 h", "setting": "[6]", "result": 60, "unit": "%"}, {"measurement": "inhibition at 720 h", "setting": "[7]", "result": 0, "unit": "%"}, {"measurement": "Activity", "setting": "Brassica napus", "result": "Toxic"}, {"measurement": "inhibition at 720 h", "setting": "[8]", "result": 80, "unit": "%"}, {"measurement": "Activity", "setting": "Zea mays", "result": "Toxic"}, {"measurement": "growth inhibition (GI)", "setting": "Brassica juncea [9]", "result": ">80", "unit": "%"}, {"measurement": "growth inhibition (GI)", "setting": "Senna tora", "result": 100, "unit": "%"}, {"measurement": "growth inhibition (GI)", "setting": "Chenopodium album", "result": 50, "unit": "%"}, {"measurement": "growth inhibition (GI)", "setting": "Echinochloa crus-galli [10]", "result": 50, "unit": "%"}, {"measurement": "growth inhibition (GI)", "setting": "Echinochloa crus-galli [11]", "result": "<50", "unit": "%"}, {"measurement": "growth inhibition (GI)", "setting": "Portulaca oleracea", "result": 100, "unit": "%"}, {"measurement": "growth inhibition (GI)", "setting": "Cerastium arvense", "result": ">80", "unit": "%"}, {"measurement": "growth inhibition (GI)", "setting": "Eclipta prostrata", "result": ">80", "unit": "%"}, {"measurement": "growth inhibition (GI)", "setting": "Brassica juncea [12]", "result": ">80", "unit": "%"}, {"measurement": "Activity", "setting": "Triticum aestivum [13]", "result": "Toxic"}, {"measurement": "Activity", "setting": "Triticum aestivum [14]", "result": "Toxic"}, {"measurement": "inhibition at 720 h", "setting": "[15]", "result": 40, "unit": "%"}]}]}
